Calls of active or inactive are those of the source.
Legend:
[1] = target: Sodium-dependent serotonin transporter (Rattus norvegicus) (UniProt P31652); test: Inhibition of tritiated serotonin(5-HT) uptake at 0.1 uM concentration; format: functional
In short: (§1)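 Male Wistar rat brain synaptosomes (P2 fraction): hypothalamus for NE, striatum for DA, cerebral cortex for 5-HT. Buffer is Tris- or HEPES-buffered salt medium with glucose, ascorbate and nialamide, pH 7.4 at 37 °C. Preincubated 10 min at 37 °C with compound. Uptake started with [3H]NE 100–300 nM, [3H]DA 50–300 nM or [3H]5-HT 100–200 nM, incubated 3 min (DA) or 6–10 min (NE, 5-HT). Blanks held on ice. Filtered, counted by scintillation.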

Mus musculus [2] = species on record: Mus musculus; test: Gross behavioral effects ascertained in mice; W indicates weak stimulant or depressant activity of little significance.; format: functional, organism-based
In short: (§2)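 Male Swiss Webster mice, 18–24 g, three per dose, given ip doses of 1, 3, 10, 30, 100 and 300 mg/kg. Observed for gross behavior and held for 4 days. Scored as weak (W), stimulant (S), depressant (D) or convulsant (C).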

Rattus norvegicus = species on record: Rattus norvegicus; test: Ability to inhibit the uptake of tritiated norepinephrine (NE) at 0.1 uM concentration; format: functional; in short: as §1
Mus musculus [3] = test: Ability to antagonise intraperitoneal dose; inactive (<10% antagonism) at 30 mg/kg is represented as I-30.; format: functional, organism-based; design: dose 30 mg/kg
In short: (§3)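 Nonfasted male Swiss Webster mice, 18–24 g, ten per dose level and in saline controls. Test compound given ip 30 min before tetrabenazine 32 mg/kg ip; dose expressed as free base. Motor activity and ptosis scored. Control response ≤90% corrected by Abbott's formula.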

[4] = target: Sodium-dependent dopamine transporter (Rattus norvegicus) (UniProt P23977); test: Inhibition of tritiated dopamine (DA) uptake at 0.1 uM concentration; format: functional; in short: as §1
Sequence of Sodium-dependent dopamine transporter (Rattus norvegicus) (P23977 whole entry): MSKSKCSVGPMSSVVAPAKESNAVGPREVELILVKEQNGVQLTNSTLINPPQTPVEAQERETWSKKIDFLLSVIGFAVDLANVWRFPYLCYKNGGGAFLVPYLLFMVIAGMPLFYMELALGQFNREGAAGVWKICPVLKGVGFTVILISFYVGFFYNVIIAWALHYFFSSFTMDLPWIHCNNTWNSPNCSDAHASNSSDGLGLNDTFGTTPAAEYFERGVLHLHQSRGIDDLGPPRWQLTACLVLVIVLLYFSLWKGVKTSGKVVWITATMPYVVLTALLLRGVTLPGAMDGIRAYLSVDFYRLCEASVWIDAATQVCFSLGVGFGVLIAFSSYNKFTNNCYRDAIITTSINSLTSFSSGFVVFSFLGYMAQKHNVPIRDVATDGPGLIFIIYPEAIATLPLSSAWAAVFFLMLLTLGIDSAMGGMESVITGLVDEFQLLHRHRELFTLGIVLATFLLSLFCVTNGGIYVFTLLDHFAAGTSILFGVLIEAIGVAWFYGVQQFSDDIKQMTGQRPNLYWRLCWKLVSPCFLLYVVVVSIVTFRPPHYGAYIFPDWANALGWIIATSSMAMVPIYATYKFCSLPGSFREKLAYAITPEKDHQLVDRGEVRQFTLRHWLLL

Mus musculus [5] = species on record: Mus musculus; test: Antagonism of tetrabenazine (TBZ)-induced depression in mice measured for ptosis; format: functional; settings: Mus musculus; read-out: ED50; in short: as §3
[6] = target: D(2) dopamine receptor (Rattus norvegicus) (UniProt P61169); test: Binding affinity towards dopamine receptor D2 at 1.0 uM concentration
Sequence of D(2) dopamine receptor (Rattus norvegicus) (P61169 whole entry): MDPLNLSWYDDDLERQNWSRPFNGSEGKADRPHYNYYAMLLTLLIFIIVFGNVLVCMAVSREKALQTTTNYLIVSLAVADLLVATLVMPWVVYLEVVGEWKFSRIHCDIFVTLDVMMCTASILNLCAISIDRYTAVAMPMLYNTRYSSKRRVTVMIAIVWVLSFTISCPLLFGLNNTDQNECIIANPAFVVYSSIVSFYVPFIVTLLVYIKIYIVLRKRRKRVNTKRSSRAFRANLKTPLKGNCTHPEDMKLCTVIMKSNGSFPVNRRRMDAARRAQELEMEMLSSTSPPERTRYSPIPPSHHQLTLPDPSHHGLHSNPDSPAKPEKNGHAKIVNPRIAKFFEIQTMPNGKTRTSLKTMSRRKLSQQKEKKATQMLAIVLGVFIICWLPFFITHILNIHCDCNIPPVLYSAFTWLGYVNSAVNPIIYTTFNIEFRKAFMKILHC
In short: (§4)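 Rat brain crude synaptic membranes in 20 mM NaHEPES pH 7.5. Ligands: α1 cortex […] 0.4 nM, nonspecific with (-)-NE 100 μM, 30 min at 25 °C. […] D2 striatum [3H]spiperone 0.05 nM with (+)-butaclamol 1 μM, 45 min at 37 °C. S1 cortex [3H]5-HT 1 nM plus glutathione and MgCl2, with 5-HT 10 μM, 20 min at 37 °C. […] Samples filtered on GF/B and counted.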

[7] = target: Muscarinic acetylcholine receptor (Rattus norvegicus) (UniProt P08482+P08483+P08485+P08911+P10980); test: Binding affinity towards Muscarinic acetylcholine receptor at 1.0 uM concentration; format: protein assay
[8] = target: Adrenergic receptor alpha-1 (Rattus norvegicus) (UniProt P15823+P23944+P43140); test: Binding affinity towards alpha-1 adrenergic receptor at 1.0 uM concentration; format: protein assay; in short: as §4
Mus musculus [9] = species on record: Mus musculus; test: Antagonism of tetrabenazine (TBZ)-induced depression measured in mice by motor activity; format: functional; settings: Mus musculus; read-out: ED50; in short: as §3
[10] = target: Serotonin 1 (5-HT1) receptor (Rattus norvegicus) (UniProt P28564+P30940+P19327+P28565); test: Binding affinity towards serotonin S1 receptor at 1.0 uM; format: protein assay; in short: as §4
[11] = target: Serotonin 2 (5-HT2) receptor (Rattus norvegicus) (UniProt P30994+P08909+P14842); test: Binding affinity towards 5-hydroxytryptamine 2 receptor at 1.0 uM concentration; format: protein assay; in short: as §4
Sequence of Serotonin 2 (5-HT2) receptor (Rattus norvegicus) (P08909 whole entry, looked up): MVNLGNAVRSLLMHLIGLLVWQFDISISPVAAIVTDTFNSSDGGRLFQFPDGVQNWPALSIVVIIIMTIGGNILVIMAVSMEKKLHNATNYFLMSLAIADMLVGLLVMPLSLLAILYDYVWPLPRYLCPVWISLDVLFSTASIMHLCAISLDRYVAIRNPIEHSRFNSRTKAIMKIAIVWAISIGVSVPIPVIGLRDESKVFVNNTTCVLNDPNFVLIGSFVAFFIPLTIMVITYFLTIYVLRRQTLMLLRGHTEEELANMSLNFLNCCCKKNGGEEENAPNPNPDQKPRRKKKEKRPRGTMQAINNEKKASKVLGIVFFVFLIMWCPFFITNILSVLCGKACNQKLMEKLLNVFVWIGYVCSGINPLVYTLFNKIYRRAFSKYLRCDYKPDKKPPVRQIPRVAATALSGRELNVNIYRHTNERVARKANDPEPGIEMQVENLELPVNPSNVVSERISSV
Sequence of Serotonin 2 (5-HT2) receptor (Rattus norvegicus) (P14842 whole entry, looked up): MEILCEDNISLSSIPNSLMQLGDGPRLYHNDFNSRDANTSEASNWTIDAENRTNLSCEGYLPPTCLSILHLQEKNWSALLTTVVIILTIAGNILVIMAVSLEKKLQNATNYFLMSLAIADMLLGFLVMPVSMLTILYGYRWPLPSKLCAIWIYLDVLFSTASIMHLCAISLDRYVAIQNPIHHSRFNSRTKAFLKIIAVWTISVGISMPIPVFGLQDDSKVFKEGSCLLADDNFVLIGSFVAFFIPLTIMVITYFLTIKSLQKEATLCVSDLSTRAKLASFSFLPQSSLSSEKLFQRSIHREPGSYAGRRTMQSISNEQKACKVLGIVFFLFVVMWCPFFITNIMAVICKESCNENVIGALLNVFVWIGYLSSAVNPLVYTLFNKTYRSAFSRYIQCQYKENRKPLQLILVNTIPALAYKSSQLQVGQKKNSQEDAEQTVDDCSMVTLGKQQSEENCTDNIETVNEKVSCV
Sequence of Serotonin 2 (5-HT2) receptor (Rattus norvegicus) (P30994 whole entry, looked up): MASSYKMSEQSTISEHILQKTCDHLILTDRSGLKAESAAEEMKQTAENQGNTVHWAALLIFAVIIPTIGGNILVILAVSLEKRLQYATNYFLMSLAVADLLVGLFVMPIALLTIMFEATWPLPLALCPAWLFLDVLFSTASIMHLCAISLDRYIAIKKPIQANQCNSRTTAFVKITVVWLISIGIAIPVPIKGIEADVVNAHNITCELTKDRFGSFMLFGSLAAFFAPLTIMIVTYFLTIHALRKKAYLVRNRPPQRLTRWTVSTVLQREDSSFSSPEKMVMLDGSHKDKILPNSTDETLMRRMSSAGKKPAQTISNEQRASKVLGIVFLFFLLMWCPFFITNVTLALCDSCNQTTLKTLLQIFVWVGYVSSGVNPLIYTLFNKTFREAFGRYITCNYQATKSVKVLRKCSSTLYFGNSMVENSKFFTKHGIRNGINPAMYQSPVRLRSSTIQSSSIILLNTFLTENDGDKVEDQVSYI

[12] = target: T1, Adrenergic receptor alpha-1 (Rattus norvegicus, UniProt P15823+P23944+P43140); test: Binding affinity towards alpha-1 adrenergic receptor; format: protein assay
T1 sequence (P15823 whole entry): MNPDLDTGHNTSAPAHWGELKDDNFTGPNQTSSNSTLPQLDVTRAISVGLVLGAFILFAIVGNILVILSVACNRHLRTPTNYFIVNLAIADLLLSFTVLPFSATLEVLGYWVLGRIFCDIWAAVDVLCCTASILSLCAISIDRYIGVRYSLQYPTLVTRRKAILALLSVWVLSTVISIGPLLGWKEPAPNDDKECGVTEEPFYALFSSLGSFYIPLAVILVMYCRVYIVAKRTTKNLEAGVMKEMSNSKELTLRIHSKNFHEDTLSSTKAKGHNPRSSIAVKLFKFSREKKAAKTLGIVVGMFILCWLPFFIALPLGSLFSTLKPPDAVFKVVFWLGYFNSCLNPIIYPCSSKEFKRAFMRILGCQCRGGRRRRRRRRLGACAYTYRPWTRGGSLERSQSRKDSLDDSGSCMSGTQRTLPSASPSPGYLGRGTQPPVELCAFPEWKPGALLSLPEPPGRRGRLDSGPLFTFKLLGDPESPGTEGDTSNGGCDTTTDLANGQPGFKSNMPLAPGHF
T1 sequence (P23944 whole entry): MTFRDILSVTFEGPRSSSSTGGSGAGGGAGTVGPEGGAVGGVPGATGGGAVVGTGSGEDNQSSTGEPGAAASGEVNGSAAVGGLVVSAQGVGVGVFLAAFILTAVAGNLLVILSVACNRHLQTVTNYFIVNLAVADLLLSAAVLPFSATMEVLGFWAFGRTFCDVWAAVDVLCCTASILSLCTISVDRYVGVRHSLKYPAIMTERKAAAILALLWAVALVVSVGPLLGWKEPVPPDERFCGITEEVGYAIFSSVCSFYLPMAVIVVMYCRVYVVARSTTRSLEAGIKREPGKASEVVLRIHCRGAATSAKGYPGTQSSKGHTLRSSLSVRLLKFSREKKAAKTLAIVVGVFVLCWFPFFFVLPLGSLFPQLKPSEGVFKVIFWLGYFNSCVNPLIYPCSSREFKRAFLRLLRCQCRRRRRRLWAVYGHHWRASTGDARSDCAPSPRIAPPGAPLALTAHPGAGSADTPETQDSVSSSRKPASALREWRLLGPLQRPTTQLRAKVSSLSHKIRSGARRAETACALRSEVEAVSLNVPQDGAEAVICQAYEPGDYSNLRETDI
T1 sequence (P43140 whole entry): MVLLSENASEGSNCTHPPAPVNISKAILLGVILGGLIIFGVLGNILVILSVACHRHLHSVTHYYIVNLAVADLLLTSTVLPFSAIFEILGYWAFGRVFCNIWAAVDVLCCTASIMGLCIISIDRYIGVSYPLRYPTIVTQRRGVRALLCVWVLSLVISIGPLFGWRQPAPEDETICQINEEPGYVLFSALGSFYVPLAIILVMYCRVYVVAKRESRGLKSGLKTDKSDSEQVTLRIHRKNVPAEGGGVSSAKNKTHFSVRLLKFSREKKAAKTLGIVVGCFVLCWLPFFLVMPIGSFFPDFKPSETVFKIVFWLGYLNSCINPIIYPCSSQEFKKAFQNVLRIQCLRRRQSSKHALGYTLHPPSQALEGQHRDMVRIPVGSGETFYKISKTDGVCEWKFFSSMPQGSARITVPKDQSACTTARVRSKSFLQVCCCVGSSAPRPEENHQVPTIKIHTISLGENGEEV

[13] = target: Norepinephrine transporter (Rattus norvegicus) (UniProt Q9WTR4); test: Ability to inhibit the uptake of [3H]norepinephrine (NE) 0.1 uM concentration at rat brain synaptosomes; format: functional, subcellular; in short: as §1
Sequence of Norepinephrine transporter (Rattus norvegicus) (Q9WTR4 as listed by the source): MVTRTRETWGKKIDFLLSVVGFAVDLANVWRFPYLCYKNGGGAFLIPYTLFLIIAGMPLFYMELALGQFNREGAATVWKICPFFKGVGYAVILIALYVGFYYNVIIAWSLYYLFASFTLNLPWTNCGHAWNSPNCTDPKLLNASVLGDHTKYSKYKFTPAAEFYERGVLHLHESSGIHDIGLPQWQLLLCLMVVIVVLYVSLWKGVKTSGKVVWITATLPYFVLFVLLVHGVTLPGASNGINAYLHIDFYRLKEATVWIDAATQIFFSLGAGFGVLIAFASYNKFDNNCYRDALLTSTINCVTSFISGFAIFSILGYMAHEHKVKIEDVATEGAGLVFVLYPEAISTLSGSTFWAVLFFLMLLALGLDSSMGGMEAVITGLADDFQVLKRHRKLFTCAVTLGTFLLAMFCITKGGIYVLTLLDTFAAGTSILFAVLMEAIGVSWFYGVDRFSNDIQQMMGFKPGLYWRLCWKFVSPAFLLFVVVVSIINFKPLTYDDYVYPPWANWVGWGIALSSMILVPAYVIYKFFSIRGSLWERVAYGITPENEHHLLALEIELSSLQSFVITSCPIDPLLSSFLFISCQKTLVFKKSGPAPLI

Mus musculus [14] = test: Ability to antagonise intraperitoneal dose; inactive (<10% antagonism) at 30 mgjkg is represented as I-30.; format: functional, organism-based; in short: as §3
[15] = target: Sodium-dependent dopamine transporter (Rattus norvegicus) (UniProt P23977); test: Ability to inhibit the uptake of [3H]dopamine (DA) 0.1 uM concentration at rat brain synaptosomes; format: functional, subcellular; in short: as §1
[16] = target: Sodium-dependent serotonin transporter (Rattus norvegicus) (UniProt P31652); test: Ability to inhibit the uptake of [3H]- serotonin(5-HT) 0.1 uM concentration at rat brain synaptosomes; format: functional, subcellular; in short: as §1
[17] = target: Norepinephrine transporter (Rattus norvegicus, UniProt Q9WTR4); test: Inhibition of uptake of tritiated norepinephrine (NE) in rat synaptosomes; format: subcellular, Brain
Sequence of Norepinephrine transporter (Q9WTR4 whole entry): as the sequence (Q9WTR4 as listed by the source) above

[18] = target: Sodium-dependent dopamine transporter (Rattus norvegicus, UniProt P23977); test: Inhibition of the uptake of tritiated dopamine (DA) in rat synaptosomes; format: subcellular, Brain
Sequence of Sodium-dependent dopamine transporter (P23977 whole entry): as the sequence (P23977 whole entry) above

[19] = target: Adrenergic receptor alpha-2 (Rattus norvegicus) (UniProt P22086+P19328+P22909); test: Binding affinity towards alpha-2 adrenergic receptor at 1.0 uM concentration; format: protein assay
Mus musculus [20] = species on record: Mus musculus; test: Gross behavioral effects ascertained in mice; S indicates significant stimulant properties.; format: functional, organism-based; in short: as §2

Sequence of Sodium-dependent serotonin transporter (Rattus norvegicus) (P31652 whole entry): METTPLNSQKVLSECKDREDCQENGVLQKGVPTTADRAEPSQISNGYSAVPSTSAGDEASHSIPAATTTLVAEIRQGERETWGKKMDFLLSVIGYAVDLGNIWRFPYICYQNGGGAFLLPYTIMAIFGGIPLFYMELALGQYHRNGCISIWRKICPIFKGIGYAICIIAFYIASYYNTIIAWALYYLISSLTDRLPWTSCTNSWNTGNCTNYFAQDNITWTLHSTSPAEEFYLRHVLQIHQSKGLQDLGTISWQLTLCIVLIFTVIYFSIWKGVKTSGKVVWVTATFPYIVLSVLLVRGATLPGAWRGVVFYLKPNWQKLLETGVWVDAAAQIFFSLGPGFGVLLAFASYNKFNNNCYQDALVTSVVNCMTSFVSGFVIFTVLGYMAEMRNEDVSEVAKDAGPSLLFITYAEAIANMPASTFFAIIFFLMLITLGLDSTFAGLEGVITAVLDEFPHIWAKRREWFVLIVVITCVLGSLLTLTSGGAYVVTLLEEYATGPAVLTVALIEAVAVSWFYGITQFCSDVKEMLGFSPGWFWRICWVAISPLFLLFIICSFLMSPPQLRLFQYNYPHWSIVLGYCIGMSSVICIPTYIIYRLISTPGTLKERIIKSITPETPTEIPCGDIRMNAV

`COc1ccc([C@@H]2CN3CCC[C@H]3c3ccccc32)cc1OC` was tested, and the inhibition [1] was 27%, the behavior (Mus musculus [2]) was “Weak” and the Inhibition (Rattus norvegicus) was 9%. The ED50 (Mus musculus [3]) was “inactive”, the inhibition [4] was 11% and the ED50 (Mus musculus [5]) was 29.4 mg/kg.

With `Br.CSc1ccc([C@@H]2CN3CCC[C@H]3c3ccccc32)cc1` the inhibition [6] was 28%, the inhibition [7] was 0% and the inhibition [8] was 43%. The ED50 (Mus musculus [9]) was greater than 75 mg/kg and the ED50 (Mus musculus [5]) was 10.9 mg/kg.

In the case of `CSc1ccc([C@@H]2CN3CCC[C@@H]3c3ccccc32)cc1` (stereo in doubt; (+)-48b), the inhibition [10] is reported as 31%.

In the case of `Br.Clc1ccccc1[C@@H]1CN2CCC[C@H]2c2ccccc21`, the inhibition [1] is reported as 19%, the inhibition [6] is reported as 54% and the behavior (Mus musculus [2]) is reported as “Partial stimulant”. It also gave an inhibition [11] of 10%, an Inhibition (Rattus norvegicus) of 41% and an inhibition [4] of 9%. It also gave an ED50 (Mus musculus [9]) greater than 30 mg/kg, an ED50 (Mus musculus [5]) of 2.5 mg/kg and a Ki [12] of 41 nM.

In the case of `C[C@@H]1[C@@H](c2ccccc2)c2ccccc2[C@@H]2CCCN12`, the inhibition [13] is reported as 4%, the ED50 (Mus musculus [14]) is reported as “inactive” and the behavior (Mus musculus [2]) is reported as “Weak”. For the same compound, the inhibition [15] was 0%, the inhibition [16] was 12% and the ED50 (Mus musculus [3]) was “inactive”.

`CNCCC(Oc1ccc(C(F)(F)F)cc1)c1ccccc1` (stereo not given) showed an inhibition [6] of 12% and an inhibition [10] of 13%.

With `c1ccc([C@@H]2CN3CCC[C@@H]3c3ccccc32)cc1` (stereo in doubt; (-)-7b) the inhibition [6] was 14%, the behavior (Mus musculus [2]) was “Partial stimulant” and the inhibition [11] was 58%.

`Br.COc1ccc([C@@H]2CN3CCC[C@@H]3c3ccccc32)cc1OC` was tested, and the Ki [17] was 3.4 nM, the inhibition [6] was -1% and the behavior (Mus musculus [2]) was “Partial stimulant”. For the same compound, the inhibition [7] was -1%, the inhibition [8] was 58% and the ED50 (Mus musculus [9]) was 2 mg/kg. The Ki [18] was 71.9 nM, the ED50 (Mus musculus [5]) was 0.13 mg/kg and the inhibition [19] was 15%.

With `Br.Clc1ccc([C@@H]2CN3CCC[C@@H]3c3ccccc32)cc1` the behavior (Mus musculus [20]) was “Stimulant”, the inhibition [6] was 35% and the inhibition [11] was 59%. The inhibition [7] was 0%, the inhibition [8] was 61% and the ED50 (Mus musculus [9]) was 0.55 mg/kg. The ED50 (Mus musculus [5]) was 0.34 mg/kg and the inhibition [19] was 35%.

In the case of `O=C(CCCN1CCC(O)(c2ccc(Cl)cc2)CC1)c1ccc(F)cc1`, the inhibition [10] is reported as 58%.
